Our source for the IC50, Activity and MIC values is ChEMBL document CHEMBL1773069, “Marinoquinolines A-F, pyrroloquinolines from Ohtaekwangia kribbensis (Bacteroidetes)” (J Nat Prod, 2011).

Molecules are shown by their SMILES. pIC50: −log10 of the molar value. Values after ≈ are worked out from the molar mass of the structure shown. Active and inactive are the calls of the source. No cut-off for these calls is given here. Where only a bound is given, the exact number is not on record here.

In one assay the test system is L6. The experiment in a line: Cytotoxicity against rat L6 cells by MTT assay. Format: cell-based.
A short description of assay [1]: Cytotoxicity against human KB-3-1 cells after 5 days by MTT assay. It is filed as functional, cell-based. The following applies: KB 3-1, 120 h. The method in brief:
(§1)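 Culture media were DMEM for KB-3-1 and L929, EBM-2 for HUVEC and RPMI for MCF-7, each with 10% FBS, at 37 °C under 10% CO2. Serial dilutions from a 1 mg/mL methanol stock were added to cell suspension (50 000/mL). After 5 days, MTT was read at 590 nm. IC50 (50% growth inhibition versus control) came from dose–response curves. Methanol served as negative control.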

The test system of the next assay is MCF7. Description: Cytotoxicity against human MCF7 cells after 5 days by MTT assay. It is filed as functional, cell-based. The following applies: MCF7, 120 h. In short, it runs like this: as §1
The test system of another assay is Leishmania donovani. The experiment in a line: Antileishmanial activity against Leishmania donovani MHOM-ET-67/L82 axenic amastigotes. Format: functional, organism-based.
In assay [2] the test system is Escherichia coli. Description: Antimicrobial activity against Escherichia coli at 33.5 ug/ml after 24 to 48 hrs. Format: functional, organism-based.
The next assay relates to Trypanosoma cruzi. The experiment in a line: Antiparasitic activity against Trypanosoma cruzi Tulahuen C4 amastigotes. Format: functional, organism-based.
A further assay deals with L929. The experiment in a line: Cytotoxicity against mouse L929 cells after 5 days by MTT assay. It is filed as functional, cell-based. The following applies: L929, 120 h. In short, it runs like this: as §1
A further assay concerns Plasmodium falciparum. The experiment in a line: Antimalarial activity against Plasmodium falciparum K1 intra-erythrocytic form. It is filed as functional, organism-based.
The subject of assay [3] is Trypanosoma brucei rhodesiense. Description: Antiparasitic activity against Trypanosoma brucei rhodesiense STIB 900 trypomastigotes. Format: functional, organism-based.
The next assay relates to HUVEC. Description: Cytotoxicity against HUVEC after 5 days by MTT assay. Format: cell-based. The following applies: Homo sapiens, 120 h. The method in brief:
as §1

Another assay concerns Rhodotorula glutinis. Description: Antifungal activity against Rhodotorula glutinis after 24 to 48 hrs. It is filed as functional. In short, it runs like this:
(§2)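 Broth microdilution in 96-well plates. Bacteria were grown in EBS medium. Yeasts and fungi were grown in MYC medium (1.0% phytone peptone, 1.0% glucose, 50 mM HEPES, pH 7.0). Inoculum was test organism diluted 1:100 in medium. Compound was diluted 1:1 serially from 33.5 to […] μg/mL. Plates were shaken at 600 rpm, 30 °C, for 24–48 h. MIC was the lowest concentration preventing visible growth.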

The subject of assay [4] is Schizosaccharomyces pombe. Description: Antifungal activity against Schizosaccharomyces pombe after 24 to 48 hrs. Format: functional. The method in brief: as §2
A further assay has as its system Micrococcus luteus. Description: Antibacterial activity against Micrococcus luteus after 24 to 48 hrs. It is filed as functional. In short, it runs like this: as §2
In assay [5] the test system is Escherichia coli. The experiment in a line: Antimicrobial activity against Escherichia coli after 24 to 48 hrs. It is filed as functional, organism-based. The method in brief: as §2
The next assay relates to Nocardia sp. Description: Antibacterial activity against Nocardia flava after 24 to 48 hrs. Format: functional. The method in brief: as §2
A further assay has as its system Mucor hiemalis. Description: Antifungal activity against Mucor hiemalis after 24 to 48 hrs. It is filed as functional. In short, it runs like this:
as §2

In assay [6] the test system is Schizosaccharomyces pombe. Description: Antifungal activity against Schizosaccharomyces pombe at 33.5 ug/ml after 24 to 48 hrs. Format: functional, organism-based.

`Cc1nc2ccccc2c2cc[nH]c12` [MARINOQUINOLINE A]: the pIC50 in the assay with L6 was 4.51; in the assay with Leishmania donovani, less than 3.26; with Trypanosoma cruzi it was 4.53; with Plasmodium falciparum, 5.01; in assay [3], 4.26. In addition, the IC50 stood at 2.2 µg/mL (≈ 12.1 µM) in [1], 3.5 µg/mL (≈ 19.2 µM) in the assay on MCF7, 5.5 µg/mL (≈ 30.2 µM) with L929 and 1.5 µg/mL (≈ 8.23 µM) in the assay on HUVEC. For the same compound, the outcome in the assay with Escherichia coli [2] was Active.

In the case of `c1ccc(Cc2nc3ccccc3c3cc[nH]c23)cc1` [MARINOQUINOLINE C], the pIC50 is 4.41 with L6; 4.23 in the assay on Leishmania donovani; 4.55 with Trypanosoma cruzi; 5.26 in the assay with Plasmodium falciparum; 4.37 in [3]. Besides, the IC50 in [1] worked out at 2 µg/mL (≈ 7.74 µM); with MCF7 it was 2.6 µg/mL (≈ 10.1 µM); with L929, 5.4 µg/mL (≈ 20.9 µM); in the assay on HUVEC, 0.55 µg/mL (≈ 2.13 µM). The minimum inhibitory concentration (MIC) (with Rhodotorula glutinis; in assay [4]) was 33.5 µg/mL (≈ 130 µM) throughout.

In the case of `Oc1ccc(Cc2nc3ccccc3c3cc[nH]c23)cc1` [MARINOQUINOLINE D], the result (in the assay with Micrococcus luteus; in the assay with Escherichia coli [5]; with Nocardia sp.; with Rhodotorula glutinis; in assay [4]; in the assay with Mucor hiemalis) was inactive. Moreover, the negative-log IC50 (pIC50) is 4.18 in the assay on L6; 3.92 with Leishmania donovani; 4.57 in the assay with Trypanosoma cruzi; 4.82 in the assay with Plasmodium falciparum; 4.21 in assay [3]. The IC50 in assay [1] was determined as 3.2 µg/mL (≈ 11.7 µM); in the assay with MCF7, 3.2 µg/mL (≈ 11.7 µM); with L929, 1.1 µg/mL (≈ 4.01 µM); in the assay on HUVEC it was 2.5 µg/mL (≈ 9.11 µM).

On to `c1ccc2c(c1)nc(-c1c[nH]c3ccccc13)c1[nH]ccc12` [MARINOQUINOLINE E], for which the minimal inhibitory concentration (MIC) (in the assay with Micrococcus luteus; in the assay with Nocardia sp.; with Rhodotorula glutinis; in [4]; against Mucor hiemalis) was 33.5 µg/mL (≈ 118 µM) in each case. In addition, the pIC50 was 4.45 with L6; 4.19 in the assay on Leishmania donovani; 4.63 with Trypanosoma cruzi; 5.12 in the assay with Plasmodium falciparum; 4.29 in assay [3]. For the same compound, the half-maximal inhibitory concentration (IC50) amounted to 4.5 µg/mL (≈ 15.9 µM) in [1], 1.9 µg/mL (≈ 6.71 µM) in the assay on MCF7, 5.5 µg/mL (≈ 19.4 µM) in the assay with L929 and 5.8 µg/mL (≈ 20.5 µM) in the assay with HUVEC.

Turning to `O=C(c1c[nH]c2ccccc12)c1nc2ccccc2c2cc[nH]c12` [MARINOQUINOLINE F], the pIC50 in the assay on L6 was 4.90; in the assay with Leishmania donovani, 4.79; with Trypanosoma cruzi, 4.66; in the assay with Plasmodium falciparum, 5.77; in assay [3], 4.41. The IC50 in assay [1] was 0.3 µg/mL (≈ 0.964 µM); in the assay on MCF7 it was 1.6 µg/mL (≈ 5.14 µM); with L929, 4.1 µg/mL (≈ 13.2 µM); with HUVEC, 2.8 µg/mL (≈ 8.99 µM). In [6], the outcome was Active.

`Nc1nc(N)nc(Nc2ccc([As]3SCC(CO)S3)cc2)n1` (centres undefined) [MELARSOPROL] showed a pIC50 in assay [3] of 7.92.

Turning to `COc1cc([C@@H]2c3cc4c(cc3[C@H](O)[C@H]3COC(=O)[C@H]23)OCO4)cc(OC)c1OC` [PODOFILOX], the negative-log IC50 (pIC50) in the assay with L6 is 7.68.

In the case of `CC[C@]1(O)C[C@@H]2CN(CCc3c([nH]c4ccccc34)[C@@](C(=O)OC)(c3cc4c(cc3OC)N(C)[C@H]3[C@@](O)(C(=O)OC)[C@H](OC(C)=O)[C@]5(CC)C=CCN6CC[C@]43[C@@H]65)C2)C1` [VINBLASTINE], the figures for the IC50 (in [1]; in the assay with L929) were 0.0086 µg/mL (≈ 0.0106 µM) and 0.018 µg/mL (≈ 0.0222 µM), respectively.
